Calls of active or inactive are those of the source. No cut-off for these calls is given here.
Tests used:
[1] = test system: Human alphaherpesvirus 1; assay: Antiviral activity against wild type Herpes simplex virus 1 KOS infected in HEL cells assessed as inhibition of virus-induced cytopathic effect; assay type: functional, cell-based; details: Human alphaherpesvirus 1, KOS
[2] = test system: Human alphaherpesvirus 2; assay: Antiviral activity against Herpes simplex virus 2 G infected in HEL cells assessed as inhibition of virus-induced cytopathic effect; assay type: functional, cell-based; details: Human alphaherpesvirus 2, strain G
Method in brief: (§1)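 Confluent cell monolayers were infected with 100 CCID50 of virus (1 CCID50 = dose infecting 50% of cultures) and incubated with varying compound concentrations. Cytopathicity was scored once complete in untreated infected controls.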

[3] = test system: Human alphaherpesvirus 1; assay: Antiviral activity against thymidine kinase-deficient ACV-resistant Herpes simplex virus 1 KOS infected in HEL cells assessed as inhibition of virus-induced cytopathic effect; assay type: functional, cell-based; details: Human alphaherpesvirus 1, KOS
[4] = test system: Human alphaherpesvirus 3; assay: Antiviral activity against wild type thymidine kinase expressing Varicella-Zoster virus Oka infected in HEL cells assessed as inhibition of virus-induced plaque formation; assay type: functional, cell-based; details: Human alphaherpesvirus 3, Oka
Method in brief: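 Confluent HEL cultures were inoculated with 20 PFU of VZV and incubated with varying compound concentrations. Plaques were counted once formation was complete in untreated infected controls.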

[5] = test system: Human alphaherpesvirus 3; assay: Antiviral activity against wild type thymidine kinase-deficient Varicella-Zoster virus 07-1 infected in HEL cells assessed as inhibition of virus-induced plaque formation; assay type: functional, cell-based; details: Human alphaherpesvirus 3, 07-1, HEL
Method in brief: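 HEL fibroblast monolayers were infected with 20 PFU of VZV and kept with varying compound concentrations. Plaques were counted once formation was complete in untreated infected controls.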

[6] = test system: Human betaherpesvirus 5; assay: Antiviral activity against Human cytomegalovirus AD169 infected in HEL cells assessed as inhibition of virus-induced cytopathic effect; assay type: functional, cell-based; details: Human betaherpesvirus 5, AD169, HEL; method in brief: as §1
[7] = test system: Human betaherpesvirus 5; assay: Antiviral activity against Human cytomegalovirus Davis infected in HEL cells assessed as inhibition of virus-induced cytopathic effect; assay type: functional, cell-based; details: Human betaherpesvirus 5, Davis; method in brief: as §1
[8] = test system: Vaccinia virus; assay: Antiviral activity against Vaccinia virus Lederle infected in HEL cells assessed as inhibition of virus-induced cytopathic effect; assay type: functional, cell-based; details: Orthopoxvirus vaccinia
[9] = test system: Vesicular stomatitis virus; assay: Antiviral activity against Vesicular stomatitis virus infected in HEL cells assessed as inhibition of virus-induced cytopathic effect; assay type: functional, cell-based
[10] = test system: Coxsackievirus B4; assay: Antiviral activity against Coxsackie virus B4 infected in human HeLA cells assessed as inhibition of virus-induced cytopathic effect; assay type: functional, cell-based; method in brief: as §1
[11] = Antiviral activity against Respiratory syncytial virus A strain long infected in human HeLA cells assessed as inhibition of virus-induced cytopathic effect; assay type: functional, cell-based; method in brief: as §1
[12] = test system: Human respirovirus 3; assay: Antiviral activity against Parainfluenza virus 3 infected in African green monkey Vero cells assessed as inhibition of virus-induced cytopathic effect; assay type: functional; method in brief: as §1
[13] = test system: Mammalian orthoreovirus 1; assay: Antiviral activity against Reovirus-1 infected in African green monkey Vero cells assessed as inhibition of virus-induced cytopathic effect; assay type: functional; method in brief: as §1
[14] = test system: Sindbis virus; assay: Antiviral activity against Sindbis virus infected in African green monkey Vero cells assessed as inhibition of virus-induced cytopathic effect; assay type: functional; method in brief: as §1
[15] = test system: Punta Toro virus; assay: Antiviral activity against Punta Toro virus infected in African green monkey Vero cells assessed as inhibition of virus-induced cytopathic effect; assay type: functional; method in brief: as §1
[16] = test system: Feline coronavirus; assay: Antiviral activity against Feline coronavirus infected in CRFK cells assessed as inhibition of virus-induced cytopathic effect; assay type: functional, cell-based
[17] = test system: Influenza A virus; assay: Antiviral activity against Influenza A virus (H1N1) infected in HEL cells assessed as inhibition of virus-induced cytopathic effect; assay type: functional, cell-based
[18] = test system: Influenza A virus H3N2; assay: Antiviral activity against Influenza A virus H3N2 infected in HEL cells assessed as inhibition of virus-induced cytopathic effect; assay type: functional, cell-based
[19] = test system: Influenza B virus; assay: Antiviral activity against influenza B virus infected in HEL cells assessed as inhibition of virus-induced cytopathic effect; assay type: functional, cell-based
[20] = test system: HEL; assay: Cytotoxicity against HEL cells assessed as reduction in cell growth after 3 days by coulter counter method; assay type: cell-based; details: human, hel, 72 h
Method in brief: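 HEL cells were seeded at 5 × 10³ cells/well and grown for 24 h, then given medium containing graded compound concentrations. After 3 days at 37 °C, cells were counted by Coulter counter.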

Compound	EC50 [1]	EC50 [2]	EC50 [3]	EC50 [4]	EC50 [5]	EC50 [6]	EC50 [7]	EC50 [8]	Activity [9]	Activity [10]	Activity [11]	Activity [12]	Activity [13]	Activity [14]	Activity [15]	Activity [16]	Activity [17]	Activity [18]	Activity [19]	CC50 [20]
CC(C)OC(=O)OCOP(=O)(O)COCCn1cnc(N)nc1=O	> 100 µM	> 100 µM	> 100 µM	48.9 µM	48.9 µM	> 100 µM	> 100 µM	> 100 µM	inactive	inactive	inactive	inactive	inactive	inactive	inactive	inactive	inactive	inactive	inactive	
CC(C)(C)C(=O)OCOP(=O)(COCCOc1cc(N)nc(N)n1)OCOC(=O)C(C)(C)C	10 µM	9.5 µM	14.5 µM	0.67 µM	1.26 µM	47.4 µM	36.5 µM		inactive	inactive	inactive	inactive	inactive	inactive	inactive	inactive	inactive	inactive	inactive	16.6 µM
CCCCCCCCCCCCCCCCCCOCCNc1ncn(CCOCP(=O)(OCCOCCCCCCCCCCCCCCCCCC)OCCOCCCCCCCCCCCCCCCCCC)c(=O)n1	> 100 µM	> 100 µM	> 100 µM	44.7 µM	100 µM	> 100 µM	> 100 µM	> 100 µM	inactive	inactive	inactive	inactive	inactive	inactive	inactive	inactive	inactive	inactive	inactive	
Nc1ccn(C[C@@H](CO)OCP(=O)(O)O)c(=O)n1 [CIDOFOVIR]	2.93 µM	1.39 µM	2.66 µM			0.87 µM	0.76 µM	22.2 µM												216 µM
Nc1nc2c(ncn2COCCO)c(=O)[nH]1 [ACYCLOVIR]		0.18 µM						> 250 µM												> 440 µM
CCCCCCCCCCCCCCCCCCOCCOP(=O)(COCCn1cnc(N)nc1=O)OCCOCCCCCCCCCCCCCCCCCC	> 100 µM	> 100 µM	> 100 µM	> 4 µM	> 0.8 µM	> 20 µM	> 20 µM	> 100 µM	inactive	inactive	inactive	inactive	inactive	inactive	inactive	inactive	inactive	inactive	inactive	
CC(C)OC(=O)OCOP(=O)(COCCn1cnc(N)nc1=O)OCOC(=O)OC(C)C	22 µM	22 µM	22 µM	15.3 µM	23.2 µM	26.2 µM	20 µM	> 100 µM	inactive	inactive	inactive	inactive	inactive	inactive	inactive	inactive	inactive	inactive	inactive	
O=c1[nH]c(=O)n([C@H]2C[C@H](O)[C@@H](CO)O2)cc1/C=C/Br [BRIVUDINE]		141 µM		0.024 µM	58.8 µM			19.1 µM												242 µM
Nc1nc(O)c2ncn(COC(CO)CO)c2n1 [GANCICLOVIR]								> 100 µM												≥ 308 µM
